# Experimental data published in ChEMBL document CHEMBL1955823, “Imidazo[1,2-a]pyrazines as novel PI3K inhibitors” (Bioorg Med Chem Lett, 2012).
# Experiments:
# CYP2C9 = CYP2C9 (Homo sapiens, UniProt P11712); experiment: Inhibition of CYP2C9 at 10 uM; format: ADME
# Procedure, shortened: (§1)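 CYP isoform panel (1A2, 2C9, 2C19, 2D6, 3A4); percent inhibition recorded at 10 µM test compound; run in duplicate by an outside contractor.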
# CYP1A2 = biological target: T1, CYP1A2 (Homo sapiens, UniProt P05177); experiment: Inhibition of CYP1A2 at 10 uM; format: ADME; procedure, shortened: as §1
# T1 sequence (P05177 whole entry): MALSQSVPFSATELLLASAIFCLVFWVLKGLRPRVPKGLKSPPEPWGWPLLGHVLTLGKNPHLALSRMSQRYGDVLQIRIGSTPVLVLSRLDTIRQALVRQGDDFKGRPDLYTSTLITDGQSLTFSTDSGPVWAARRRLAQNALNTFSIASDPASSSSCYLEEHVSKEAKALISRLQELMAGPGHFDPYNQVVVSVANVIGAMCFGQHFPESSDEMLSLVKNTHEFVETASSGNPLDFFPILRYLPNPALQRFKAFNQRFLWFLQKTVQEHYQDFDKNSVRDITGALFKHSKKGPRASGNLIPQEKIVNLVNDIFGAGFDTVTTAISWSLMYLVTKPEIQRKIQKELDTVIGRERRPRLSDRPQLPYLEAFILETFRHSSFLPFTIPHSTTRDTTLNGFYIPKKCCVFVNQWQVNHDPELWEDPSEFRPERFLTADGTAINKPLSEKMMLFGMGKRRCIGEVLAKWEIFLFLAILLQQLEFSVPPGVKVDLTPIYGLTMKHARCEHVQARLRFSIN
# [1] = Metabolic stability in human liver microsomes assessed as compound remaining at 1 uM after 30 mins
# CYP2D6 = CYP2D6 (Homo sapiens, UniProt P10635); experiment: Inhibition of CYP2D6 at 10 uM; format: ADME; procedure, shortened: as §1
# [2] = Metabolic stability in mouse liver microsomes assessed as compound remaining at 1 uM after 30 mins
# [3] = biological target: T2, PI3-kinase p110-alpha/p85-alpha (Homo sapiens, UniProt P42336); experiment: Inhibition of PI3K p110alpha/p85alpha; format: protein-complex assay
# Procedure, shortened: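 Biochemical kinase assay following the kit manufacturer's protocol with a modified kinase buffer (50 mM HEPES pH 7.5, 3 mM MgCl2, 100 mM NaCl, 1 mM EGTA, 0.04% CHAPS, 2 mM TCEP, 0.01 mg/ml BGG); 10 nM enzyme; ATP 50 µM; values are averages of two independent experiments, each in duplicate.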
# CYP2C19 = CYP2C19 (Homo sapiens, UniProt P33261); experiment: Inhibition of CYP2C19 at 10 uM; format: ADME; procedure, shortened: as §1
# CYP3A4 = CYP3A4 (Homo sapiens, UniProt P08684); experiment: Inhibition of CYP3A4 at 10 uM; format: ADME; procedure, shortened: as §1
# [4] = biological target: T2, PI3-kinase p110-alpha/p85-alpha; experiment: Inhibition of PI3K p110alpha/p85alpha-mediated AKT1 phosphorylation at Ser473 in human U2OS cells; format: cell-based
# Procedure, shortened: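 Endogenous phospho-Akt1 (Ser473) measured in U2OS osteosarcoma cells kept in 0.1% FBS and then serum-stimulated; read-out by cell-based ELISA with femto chemiluminescent substrate.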
# T2 sequence (P27986 whole entry): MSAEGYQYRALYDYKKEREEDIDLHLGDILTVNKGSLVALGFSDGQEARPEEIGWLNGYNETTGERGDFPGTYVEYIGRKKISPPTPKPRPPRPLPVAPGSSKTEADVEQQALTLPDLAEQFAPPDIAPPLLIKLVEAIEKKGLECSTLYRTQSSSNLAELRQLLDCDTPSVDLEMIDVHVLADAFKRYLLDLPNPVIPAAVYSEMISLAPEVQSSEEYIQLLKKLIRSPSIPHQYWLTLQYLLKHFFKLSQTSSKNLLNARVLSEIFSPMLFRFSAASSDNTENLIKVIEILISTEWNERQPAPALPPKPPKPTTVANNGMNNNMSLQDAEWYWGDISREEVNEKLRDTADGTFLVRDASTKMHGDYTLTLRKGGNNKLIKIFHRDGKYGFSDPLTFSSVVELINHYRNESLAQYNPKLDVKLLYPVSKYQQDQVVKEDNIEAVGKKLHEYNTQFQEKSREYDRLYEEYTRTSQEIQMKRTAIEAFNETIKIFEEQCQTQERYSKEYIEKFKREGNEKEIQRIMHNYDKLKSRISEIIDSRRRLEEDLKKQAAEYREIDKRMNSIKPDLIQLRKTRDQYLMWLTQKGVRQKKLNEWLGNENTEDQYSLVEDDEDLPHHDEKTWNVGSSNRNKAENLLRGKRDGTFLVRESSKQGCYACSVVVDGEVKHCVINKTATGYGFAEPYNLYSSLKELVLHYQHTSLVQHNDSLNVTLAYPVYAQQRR
# T2 sequence (P42336 whole entry): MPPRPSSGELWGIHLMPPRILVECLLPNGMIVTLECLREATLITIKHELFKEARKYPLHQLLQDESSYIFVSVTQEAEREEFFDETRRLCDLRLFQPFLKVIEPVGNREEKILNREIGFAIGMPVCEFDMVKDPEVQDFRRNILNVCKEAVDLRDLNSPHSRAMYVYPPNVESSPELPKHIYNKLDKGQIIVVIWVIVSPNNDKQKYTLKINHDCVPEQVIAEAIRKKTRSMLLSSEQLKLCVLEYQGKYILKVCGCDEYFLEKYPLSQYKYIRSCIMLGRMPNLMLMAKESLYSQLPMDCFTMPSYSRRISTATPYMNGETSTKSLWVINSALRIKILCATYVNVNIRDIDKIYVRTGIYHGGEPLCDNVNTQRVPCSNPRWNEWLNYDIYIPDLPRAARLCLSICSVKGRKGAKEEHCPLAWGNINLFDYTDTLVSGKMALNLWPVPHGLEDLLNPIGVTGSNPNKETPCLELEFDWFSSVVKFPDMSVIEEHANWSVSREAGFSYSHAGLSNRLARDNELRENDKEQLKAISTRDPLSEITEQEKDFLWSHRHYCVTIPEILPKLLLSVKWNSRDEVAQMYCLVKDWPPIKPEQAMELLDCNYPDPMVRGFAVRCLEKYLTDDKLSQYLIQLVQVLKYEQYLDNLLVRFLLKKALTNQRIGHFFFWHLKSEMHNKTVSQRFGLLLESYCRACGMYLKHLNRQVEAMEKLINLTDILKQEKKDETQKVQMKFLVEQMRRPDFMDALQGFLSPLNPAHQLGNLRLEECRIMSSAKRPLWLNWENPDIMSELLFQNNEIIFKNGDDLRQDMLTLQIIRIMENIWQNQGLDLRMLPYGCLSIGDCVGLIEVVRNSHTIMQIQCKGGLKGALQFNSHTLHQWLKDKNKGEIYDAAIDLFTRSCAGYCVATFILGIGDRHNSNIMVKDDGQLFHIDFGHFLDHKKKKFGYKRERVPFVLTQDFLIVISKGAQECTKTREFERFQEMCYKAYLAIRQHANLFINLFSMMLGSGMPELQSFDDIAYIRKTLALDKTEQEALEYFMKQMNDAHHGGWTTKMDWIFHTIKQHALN
# Chain of CYP2D6 (P10635 whole entry): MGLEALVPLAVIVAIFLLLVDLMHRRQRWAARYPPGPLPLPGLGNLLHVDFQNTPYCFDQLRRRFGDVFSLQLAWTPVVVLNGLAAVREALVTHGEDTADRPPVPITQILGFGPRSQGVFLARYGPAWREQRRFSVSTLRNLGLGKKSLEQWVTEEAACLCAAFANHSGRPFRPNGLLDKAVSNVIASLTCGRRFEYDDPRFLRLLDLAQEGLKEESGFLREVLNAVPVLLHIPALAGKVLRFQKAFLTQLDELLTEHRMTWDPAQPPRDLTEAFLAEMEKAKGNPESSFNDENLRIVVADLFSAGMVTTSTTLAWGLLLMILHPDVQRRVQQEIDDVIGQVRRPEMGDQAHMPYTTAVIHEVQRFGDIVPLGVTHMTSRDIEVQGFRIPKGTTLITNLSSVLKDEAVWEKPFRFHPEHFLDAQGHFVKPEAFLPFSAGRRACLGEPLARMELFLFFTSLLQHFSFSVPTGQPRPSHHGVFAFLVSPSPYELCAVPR
# Chain of CYP2C9 (P11712 whole entry, canonical isoform): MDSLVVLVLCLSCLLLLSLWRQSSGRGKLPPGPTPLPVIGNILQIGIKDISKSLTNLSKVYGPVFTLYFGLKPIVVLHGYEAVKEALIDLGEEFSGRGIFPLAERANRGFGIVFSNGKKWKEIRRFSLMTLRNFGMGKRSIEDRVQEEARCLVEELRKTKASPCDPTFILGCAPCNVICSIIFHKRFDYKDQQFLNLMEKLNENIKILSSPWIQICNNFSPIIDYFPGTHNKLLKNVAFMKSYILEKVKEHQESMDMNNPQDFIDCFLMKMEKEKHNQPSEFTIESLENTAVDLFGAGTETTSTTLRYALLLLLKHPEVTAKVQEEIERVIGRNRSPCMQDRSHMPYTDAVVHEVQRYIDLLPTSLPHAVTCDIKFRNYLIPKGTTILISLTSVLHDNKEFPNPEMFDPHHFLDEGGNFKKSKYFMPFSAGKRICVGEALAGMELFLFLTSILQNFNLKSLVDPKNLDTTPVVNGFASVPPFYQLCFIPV
# Chain of CYP3A4 (P08684 whole entry): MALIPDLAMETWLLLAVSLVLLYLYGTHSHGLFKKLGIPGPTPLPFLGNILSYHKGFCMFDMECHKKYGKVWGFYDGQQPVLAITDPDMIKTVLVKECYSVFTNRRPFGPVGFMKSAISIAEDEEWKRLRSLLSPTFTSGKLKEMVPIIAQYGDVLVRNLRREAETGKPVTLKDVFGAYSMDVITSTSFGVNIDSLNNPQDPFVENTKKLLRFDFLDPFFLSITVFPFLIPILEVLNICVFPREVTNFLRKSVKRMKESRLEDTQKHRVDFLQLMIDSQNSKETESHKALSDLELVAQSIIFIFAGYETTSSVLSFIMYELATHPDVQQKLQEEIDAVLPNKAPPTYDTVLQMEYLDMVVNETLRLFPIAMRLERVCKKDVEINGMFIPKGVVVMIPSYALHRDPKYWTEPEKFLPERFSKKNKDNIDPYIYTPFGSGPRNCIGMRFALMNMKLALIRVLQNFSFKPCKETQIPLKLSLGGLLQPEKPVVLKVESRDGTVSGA
# Chain of CYP2C19 (P33261 whole entry): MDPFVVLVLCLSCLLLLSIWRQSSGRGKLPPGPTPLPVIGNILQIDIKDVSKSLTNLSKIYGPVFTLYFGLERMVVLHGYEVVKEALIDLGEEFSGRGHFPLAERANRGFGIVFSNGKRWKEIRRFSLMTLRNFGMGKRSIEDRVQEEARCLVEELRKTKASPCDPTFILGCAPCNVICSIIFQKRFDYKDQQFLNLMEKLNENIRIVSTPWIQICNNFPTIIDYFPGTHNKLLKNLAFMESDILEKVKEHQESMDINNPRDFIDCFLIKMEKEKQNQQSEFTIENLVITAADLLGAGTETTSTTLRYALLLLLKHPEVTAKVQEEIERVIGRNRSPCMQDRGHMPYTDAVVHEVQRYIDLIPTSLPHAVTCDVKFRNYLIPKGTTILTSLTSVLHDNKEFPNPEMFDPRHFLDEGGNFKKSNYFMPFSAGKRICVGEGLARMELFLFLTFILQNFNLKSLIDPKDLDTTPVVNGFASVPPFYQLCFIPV
IC50 [3],EC50 [4],SMILES,also measured
897 nM,,Oc1cccc(-c2cn3c(N4CCNCC4)cnc3c(N3CCOCC3)n2)c1,
197 nM,,Oc1cccc(-c2cn3ccnc3c(N3CCOCC3)n2)c1,
2750 nM,,CN1CCN(Cc2cn3cc(-c4cccc(O)c4)nc(N4CCOCC4)c3n2)CC1,
107 nM,138 nM,NC(=O)c1cn2cc(-c3cccc4[nH]ncc34)nc(N3CCOCC3)c2n1,
512 nM,,CN1CCN(c2cnc3c(N4CCOCC4)nc(-c4cccc(O)c4)cn23)CC1,
526 nM,,CS(=O)(=O)N1CCN(c2cnc3c(N4CCOCC4)nc(-c4cccc(O)c4)cn23)CC1,

# Second part, the compound before the results:
SMILES,IC50 [3],EC50 [4],also measured
COCCNC(=O)c1cn2cc(-c3cccc4[nH]ncc34)nc(N3CCOCC3)c2n1,50 nM,200 nM,"inhibition at 10 µM (CYP2C9): < 25%; inhibition at 10 µM (CYP1A2): < 25%; remaining at 0.5 h, 1 µM [1]: 75%; inhibition at 10 µM (CYP2D6): < 25%; remaining at 0.5 h, 1 µM [2]: 62%; inhibition at 10 µM (CYP2C19): < 25%; inhibition at 10 µM (CYP3A4): < 25%"
CS(=O)(=O)N1CCN(Cc2cc3nc(-c4cccc5[nH]ncc45)nc(N4CCOCC4)c3s2)CC1 [PICTILISIB],,,inhibition at 10 µM (CYP2C9): < 25%; inhibition at 10 µM (CYP1A2): < 25%; inhibition at 10 µM (CYP2D6): < 25%; inhibition at 10 µM (CYP2C19): < 25%; inhibition at 10 µM (CYP3A4): < 25%
CN(C)CCNC(=O)c1cn2cc(-c3cccc4[nH]ncc34)nc(N3CCOCC3)c2n1,35 nM,976 nM,
CCNC(=O)c1cn2cc(-c3cccc4[nH]ncc34)nc(N3CCOCC3)c2n1,,713 nM,
